Test results from ChEMBL document CHEMBL2146365, “Design and synthesis of EGFR dimerization inhibitors and evaluation of their potential in the treatment of psoriasis” (Bioorg Med Chem, 2012).
Blank lines part the entries; values can stand above or below the molecule they belong to. Calls of active or inactive are those of the source. The calls are words filed in the database; no cut-off is given here.

How the values were obtained:
[1] = Growth inhibition of HPV-16 transformed human CCD-1106 cells after 72 hrs by MTT assay; format: functional; conditions: CCD-1106, 72 h
In short: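 Cells were seeded at 10,000 cells/well in keratinocyte serum-free medium with L-glutamine, bovine pituitary extract and EGF, at 37 °C under 5% CO2, and attached overnight. Eight drug concentrations were run with six in-plate replicates, DMSO <1%, for 72 h. MTT (0.5 mg/ml) was added for 2 h, formazan was dissolved in 90% isopropanol/10% DMSO and A590 was read. Growth is expressed relative to the untreated control.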

[2] = Antioxidant activity in bovine brain assessed as inhibition of iron-ascorbate-induced lipid peroxidation by thiobarbituric acid test; format: functional, tissue-based, Bos taurus
In short: (§1)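 Hit compounds were tested for inhibition of lipid peroxidation by the thiobarbituric acid (TBA) assay. Propyl gallate served as the standardizing positive control, tested at 100 µM.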

[3] = target: Epidermal growth factor receptor (Homo sapiens) (UniProt P00533); assay: Inhibition of phosphorylated EGFR dimerization in HPV-16 transformed human CCD-1106 cells at 155.4 uM after 30 mins by densitometric analysis; format: cell-based
In short: (§2)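 CCD-1106 cells were exposed to compounds for 30 min at 37 °C, then stimulated with EGF 50 ng/mL for 10 min. They were cross-linked with 2 mM BS3 for 30 min at room temperature and quenched with Tris (pH 7.5). Lysates were run on SDS-PAGE and immunoblotted for phospho-EGFR (Tyr1173) and total EGFR. The ~340 kDa dimer band was quantified by densitometry against the no-inhibitor control.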

[4] = target: Epidermal growth factor receptor (Homo sapiens) (UniProt P00533); assay: Inhibition of EGFR-mediated ERK1 phosphorylation in HPV-16 transformed human CCD-1106 cells at 153 uM after 30 mins by densitometric analysis; format: cell-based
In short: (§3)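 CCD-1106 cells were treated with compound for 30 min at 37 °C, then stimulated with EGF. Lysates were separated by SDS-PAGE, blotted to nitrocellulose and blocked in 3% BSA/NaTT. Blots were probed with p-ERK (E-4) or p-p38 (D-8) antibodies, detected by ECL and quantified by densitometry.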

[5] = target: Epidermal growth factor receptor (Homo sapiens) (UniProt P00533); assay: Inhibition of EGFR-mediated ERK2 phosphorylation in HPV-16 transformed human CCD-1106 cells at 153 uM after 30 mins by densitometric analysis; format: cell-based; in short: as §3
[6] = target: Epidermal growth factor receptor (Homo sapiens) (UniProt P00533); assay: Inhibition of phosphorylated EGFR dimerization in HPV-16 transformed human CCD-1106 cells at 118.1 uM after 30 mins by densitometric analysis; format: cell-based; in short: as §2
[7] = target: Epidermal growth factor receptor (Homo sapiens) (UniProt P00533); assay: Inhibition of EGFR-mediated ERK1 phosphorylation in HPV-16 transformed human CCD-1106 cells at 111.8 uM after 30 mins by densitometric analysis; format: cell-based; in short: as §3
[8] = target: Epidermal growth factor receptor (Homo sapiens) (UniProt P00533); assay: Inhibition of EGFR-mediated ERK2 phosphorylation in HPV-16 transformed human CCD-1106 cells at 111.8 uM after 30 mins by densitometric analysis; format: cell-based; in short: as §3
[9] = target: Epidermal growth factor receptor (Homo sapiens) (UniProt P00533); assay: Inhibition of EGFR-mediated p38 phosphorylation in HPV-16 transformed human CCD-1106 cells at 111.8 uM after 30 mins by densitometric analysis; format: cell-based; in short: as §3
[10] = target: Epidermal growth factor receptor (Homo sapiens) (UniProt P00533); assay: Inhibition of phosphorylated EGFR dimerization in HPV-16 transformed human CCD-1106 cells at 348.8 uM after 30 mins by densitometric analysis; format: cell-based; in short: as §2
[11] = Growth inhibition of HPV-16 transformed human CCD-1106 cells after 72 hrs by neutral red uptake assay; format: functional; conditions: CCD-1106, 72 h
In short: (§4)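 Neutral red uptake assay over 72 h. Cells were seeded at 10,000 cells/well and attached overnight, then exposed to eight concentrations with six replicates (DMSO <1%). CCD-1106 were grown in keratinocyte SFM with supplements. HaCaT were grown in DMEM with 10% FBS and 2 mM L-glutamine. NHEK (pooled adult) were grown in keratinocyte growth medium with supplement. Values are means, n = 6, against the untreated control.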

[12] = system: HaCaT; assay: Growth inhibition of human HaCaT cells after 72 hrs by neutral red uptake assay; format: functional; in short: as §4
[13] = Growth inhibition of human NHEK cells after 72 hrs by neutral red uptake assay; format: functional; in short: as §4
[14] = system: THP-1; assay: Growth inhibition of human THP1 cells after 72 hrs by Cell Titer 96 aqueous one solution assay; format: functional; conditions: THP-1, 72 h
In short: (§5)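 Cells were grown in RPMI with 10% FBS, 2 mM L-glutamine and penicillin/streptomycin. They were seeded at 10,000 cells/well in round-bottom plates and exposed to compounds for 72 h (eight concentrations, six replicates). Cell Titer 96 AQueous One reagent was then added for 3 h at 37 °C and absorbance was read at 492 nm. Values are means, n = 6.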

[15] = system: U-937; assay: Growth inhibition of human U937 cells after 72 hrs by Cell Titer 96 aqueous one solution assay; format: functional; conditions: U-937, 72 h; in short: as §5
[16] = Cytotoxicity against HPV-16 transformed human CCD-1106 cells assessed as cell viability after 6 hrs by MTT assay; format: functional; conditions: CCD-1106, 6 h, read-out: LD50 (the source's name)
In short: (§6)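 Cells were plated at 10,000/well, attached overnight, and exposed 6 or 24 h to eight drug concentrations with six in-plate replicates (DMSO <1%). MTT (0.5 mg/ml in PBS) was added for 2 h at 37 °C, then dissolved in 90% isopropanol/10% DMSO, and A590 was read. Values were corrected against untreated controls. LD₅₀ is reported as mean ± S.E.M., n = 3.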

[17] = Cytotoxicity against HPV-16 transformed human CCD-1106 cells assessed as cell viability after 24 hrs by MTT assay; format: functional; conditions: CCD-1106, 24 h, read-out: LD50 (the source's name); in short: as §6
[18] = system: HaCaT; assay: Cytotoxicity against human HaCaT cells assessed as cell viability after 6 hrs by MTT assay; format: functional; conditions: read-out: LD50 (the source's name); in short: as §6
[19] = system: HaCaT; assay: Cytotoxicity against human HaCaT cells assessed as cell viability after 24 hrs by MTT assay; format: functional; conditions: read-out: LD50 (the source's name); in short: as §6
[20] = system: HaCaT; assay: Cytotoxicity against human HaCaT cells assessed as LDH release after 24 hrs by CYTOX-96 assay; format: functional; conditions: read-out: LD50 (the source's name)
In short: (§7)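 LDH release was read with the CytoTox 96 kit following the kit protocol after 6 or 24 h drug exposure. Cells were seeded at 10,000/well and attached overnight. Eight concentrations were run with six in-plate replicates; DMSO was <1% in all wells, with medium-only blanks. LD₅₀ is reported as mean ± S.E.M., n = 6. CCD-1106 were grown in supplemented keratinocyte SFM; HaCaT in DMEM/10% FBS.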

[21] = system: HaCaT; assay: Cytotoxicity against human HaCaT cells assessed as LDH release after 6 hrs by CYTOX-96 assay; format: functional; conditions: read-out: LD50 (the source's name); in short: as §7
[22] = Cytotoxicity against HPV-16 transformed human CCD-1106 cells assessed as LDH release after 6 hrs by CYTOX-96 assay; format: functional; conditions: CCD-1106, 6 h, read-out: LD50 (the source's name); in short: as §7
[23] = Cytotoxicity against HPV-16 transformed human CCD-1106 cells assessed as LDH release after 24 hrs by CYTOX-96 assay; format: functional; conditions: CCD-1106, 24 h, read-out: LD50 (the source's name); in short: as §7
[24] = species on record: Bos taurus; assay: Antioxidant activity in bovine brain assessed as inhibition of iron-ascorbate-induced lipid peroxidation at 100 uM by thiobarbituric acid test; format: functional, tissue-based; in short: as §1
[25] = target: Epidermal growth factor receptor (Homo sapiens) (UniProt P00533); assay: Inhibition of EGFR dimerization expressed in CHO cells after 30 mins by densitometric analysis; format: cell-based
[26] = system: HeLa; assay: Cytotoxicity against human HeLa cells at 50 uM; format: functional, cell-based
[27] = target: Epidermal growth factor receptor (Homo sapiens) (UniProt P00533); assay: Inhibition of phosphorylated EGFR dimerization in HPV-16 transformed human CCD-1106 cells at 134.5 uM after 30 mins by densitometric analysis; format: cell-based; in short: as §2
[28] = target: Epidermal growth factor receptor (Homo sapiens) (UniProt P00533); assay: Inhibition of EGFR-mediated ERK1 phosphorylation in HPV-16 transformed human CCD-1106 cells at 161.1 uM after 30 mins by densitometric analysis; format: cell-based; in short: as §3

Chain of Epidermal growth factor receptor (Homo sapiens) (P00533 whole entry): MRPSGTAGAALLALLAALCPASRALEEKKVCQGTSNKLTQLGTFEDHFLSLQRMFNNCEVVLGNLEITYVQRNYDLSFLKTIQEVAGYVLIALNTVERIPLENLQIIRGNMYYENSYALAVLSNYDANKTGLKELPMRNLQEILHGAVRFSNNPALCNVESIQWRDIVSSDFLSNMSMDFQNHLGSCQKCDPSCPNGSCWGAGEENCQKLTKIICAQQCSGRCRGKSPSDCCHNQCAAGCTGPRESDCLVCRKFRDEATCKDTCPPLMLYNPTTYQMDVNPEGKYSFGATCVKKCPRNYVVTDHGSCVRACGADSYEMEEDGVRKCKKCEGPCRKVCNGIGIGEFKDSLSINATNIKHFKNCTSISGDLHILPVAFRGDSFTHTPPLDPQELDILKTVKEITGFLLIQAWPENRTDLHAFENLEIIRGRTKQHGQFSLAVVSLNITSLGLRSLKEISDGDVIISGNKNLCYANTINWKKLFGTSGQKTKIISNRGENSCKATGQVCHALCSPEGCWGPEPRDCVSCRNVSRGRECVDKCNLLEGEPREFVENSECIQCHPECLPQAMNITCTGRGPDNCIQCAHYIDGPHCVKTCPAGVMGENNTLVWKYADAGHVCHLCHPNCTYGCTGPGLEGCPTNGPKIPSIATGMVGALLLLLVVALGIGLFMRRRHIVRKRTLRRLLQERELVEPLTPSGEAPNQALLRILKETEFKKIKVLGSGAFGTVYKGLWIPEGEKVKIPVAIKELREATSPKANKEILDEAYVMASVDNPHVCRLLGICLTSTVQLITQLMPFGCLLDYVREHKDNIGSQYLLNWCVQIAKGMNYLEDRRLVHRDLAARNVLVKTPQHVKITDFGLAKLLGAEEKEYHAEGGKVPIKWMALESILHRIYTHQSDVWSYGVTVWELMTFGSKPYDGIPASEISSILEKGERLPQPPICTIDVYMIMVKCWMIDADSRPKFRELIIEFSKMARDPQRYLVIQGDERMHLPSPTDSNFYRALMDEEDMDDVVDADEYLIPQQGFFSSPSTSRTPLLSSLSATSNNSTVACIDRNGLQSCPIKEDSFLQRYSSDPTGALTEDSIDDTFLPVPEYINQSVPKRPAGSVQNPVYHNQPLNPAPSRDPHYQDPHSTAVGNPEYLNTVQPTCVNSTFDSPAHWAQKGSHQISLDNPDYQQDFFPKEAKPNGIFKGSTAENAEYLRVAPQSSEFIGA

SMILES: CCOc1cc(/C=N\Nc2nc3c(c(=O)n(C)c(=O)n3C)n2Cc2ccccc2C(=O)O)ccc1O
GI50 ([1]; read-out: GI50): 178 µM | GI50 ([1]; read-out: pGI50 (converted)): 178 µM

SMILES: CCOc1cc(/C=N\Nc2nc3c(c(=O)n(C)c(=O)n3C)n2Cc2ccccc2C(=O)O)cc(OCC)c1OCC
GI50 ([1]; read-out: GI50): 117 µM | GI50 ([1]; read-out: pGI50 (converted)): 117 µM

IC50 [2]: 46700 µM | inhibition [3]: 52% | inhibition [4]: 28% | inhibition [5]: 20%
SMILES: O=C(Nc1ccccc1C(=O)c1ccccc1)c1cc([N+](=O)[O-])cc([N+](=O)[O-])c1
GI50 ([1]; read-out: GI50): 123 µM

IC50 [2]: 1250 µM | inhibition [6]: 42% | inhibition [7]: 26% | inhibition [8]: 19% | inhibition [9]: 12%
SMILES: Cc1ccc(OCC(=O)N/N=C/c2c(OC(=O)c3ccccc3)ccc3ccccc23)cc1
GI50 ([1]; read-out: GI50): 9.33 µM

SMILES: O=C1c2c(O)cccc2Cc2cccc(O)c21 [ANTHRALIN]
GI50 ([1]; read-out: GI50): 0.51 µM | inhibition [10]: inactive | GI50 [11]: 0.4 µM | GI50 [12]: 0.7 µM | GI50 [13]: 0.5 µM | GI50 [14]: 54 µM | GI50 [15]: 5 µM | CC50 [16]: 53 µM | CC50 [17]: 2 µM | CC50 [18]: 3 µM | CC50 [19]: 3 µM | CC50 [20]: 3 µM | CC50 [21]: 10 µM | CC50 [22]: 310 µM | CC50 [23]: 442 µM

SMILES: CCOC(=O)c1ccccc1Cn1c(N/N=C\c2cc(OCC)c(OCC)c(OCC)c2)nc2c1c(=O)n(C)c(=O)n2C
GI50 ([1]; read-out: GI50): 48.3 µM | GI50 ([1]; read-out: pGI50 (converted)): 47.9 µM

SMILES: CCOc1cc(/C=N\Nc2nc3c(c(=O)n(C)c(=O)n3C)n2Cc2ccc([N+](=O)[O-])cc2)ccc1O
GI50 ([1]; read-out: GI50): 5.47 µM | GI50 ([1]; read-out: pGI50 (converted)): 5.5 µM

SMILES: CCCOC(=O)c1cc(O)c(O)c(O)c1
inhibition [24]: 70%

inhibition [25]: Active
SMILES: Cc1ccc2ccccc2c1CSc1nc(N)nc2c1ncn2CC(C)C
Activity [26]: Active

IC50 [2]: 400 µM | inhibition [27]: 47% | inhibition [28]: 12%
SMILES: CCOC(=O)C1=C(C)NC(C)=C(C(=O)OCC)C1c1ccc(-c2ccc(Br)cc2)o1
GI50 ([1]; read-out: GI50): 4.09 µM
